Activity calls are given as the source filed them. No cut-off for these calls is given here.
Legend:
[1] = Clearance in mouse at 1 mg/kg, iv or 2 mg/kg, po; format: ADME, organism-based; settings: in vivo
Procedure, shortened: (§1)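 Mouse PK. Intravenous dose 1 mg/kg and oral dose 2 mg/kg, both given in DMSO/PEG400/water (5:40:55 v:v:v).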

[2] = Oral bioavailability in mouse at 2 mg/kg, po; format: ADME, organism-based; settings: in vivo; procedure, shortened: as §1
Cytochrome P450 2C8 = target: T1, Cytochrome P450 2C8 (Homo sapiens, UniProt P10632); test: Inhibition of CYP2C8 in human liver microsomes; format: ADME, Microsome
T1 sequence (P10632 whole entry): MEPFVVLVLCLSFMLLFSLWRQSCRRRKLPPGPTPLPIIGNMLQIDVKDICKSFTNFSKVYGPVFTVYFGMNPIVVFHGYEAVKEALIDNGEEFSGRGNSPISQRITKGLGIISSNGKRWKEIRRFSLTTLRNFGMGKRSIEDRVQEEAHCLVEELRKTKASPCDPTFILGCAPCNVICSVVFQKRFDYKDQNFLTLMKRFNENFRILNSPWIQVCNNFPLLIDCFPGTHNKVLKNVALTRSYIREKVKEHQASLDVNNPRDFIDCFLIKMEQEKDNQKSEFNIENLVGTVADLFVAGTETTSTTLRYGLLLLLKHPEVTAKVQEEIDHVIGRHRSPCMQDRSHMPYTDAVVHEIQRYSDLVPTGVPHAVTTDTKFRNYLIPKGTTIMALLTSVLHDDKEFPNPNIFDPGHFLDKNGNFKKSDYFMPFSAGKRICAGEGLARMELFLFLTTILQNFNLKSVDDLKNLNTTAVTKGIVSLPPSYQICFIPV
Procedure, shortened: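 Human liver microsome CYP2C8 inhibition with taxol as substrate and montelukast as positive control; IC50 reported.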

[3] = Cmax in mouse at 1 mg/kg, iv or 2 mg/kg, po; format: ADME, organism-based; settings: in vivo; procedure, shortened: as §1
Cytochrome P450 2C9 = Cytochrome P450 2C9 (Homo sapiens, UniProt P11712); test: Inhibition of CYP2C9 in human liver microsomes; format: ADME, Microsome
Sequence of Cytochrome P450 2C9 (P11712 whole entry): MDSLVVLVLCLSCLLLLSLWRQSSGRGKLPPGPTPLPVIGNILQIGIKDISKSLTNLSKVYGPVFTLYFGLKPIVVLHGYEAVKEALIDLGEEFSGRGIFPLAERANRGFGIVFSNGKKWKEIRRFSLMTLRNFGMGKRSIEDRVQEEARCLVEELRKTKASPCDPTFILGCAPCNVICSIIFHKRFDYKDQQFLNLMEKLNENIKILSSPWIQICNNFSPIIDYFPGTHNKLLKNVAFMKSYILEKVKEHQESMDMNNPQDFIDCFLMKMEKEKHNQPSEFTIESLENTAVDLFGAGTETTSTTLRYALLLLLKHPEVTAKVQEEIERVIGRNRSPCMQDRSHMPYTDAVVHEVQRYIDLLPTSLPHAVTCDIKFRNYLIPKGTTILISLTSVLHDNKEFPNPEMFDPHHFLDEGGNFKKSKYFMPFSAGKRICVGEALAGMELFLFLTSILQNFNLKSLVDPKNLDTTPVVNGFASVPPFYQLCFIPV

[4] = Half life in mouse at 1 mg/kg, iv or 2 mg/kg, po; format: ADME, organism-based; settings: in vivo; procedure, shortened: as §1
[5] = Volume of distribution at steady state in mouse at 1 mg/kg, iv or 2 mg/kg, po; format: ADME, organism-based; settings: in vivo, read-out: Vdss; procedure, shortened: as §1
Adipocyte = test: Inhibition of lipolysis in human adipocytes; format: functional, cell-based
Procedure, shortened: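 Inhibition of lipolysis in human adipocytes, read as reduction of free fatty acid release.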

[6] = Plasma concentration in mouse at 100 mg/kg, ip after 15 mins; format: ADME, organism-based; set-up: dose 100 mg/kg, route intraperitoneal
Procedure, shortened: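 After an i.p. dose in the mouse ear vasodilation study, plasma compound level measured at 15 min post-dose.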

[7] = Therapeutic index, ratio of vasodilating effect to IC50 for FFA reduction in mouse; format: organism-based; settings: in vivo
Procedure, shortened: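 Mouse ear vasodilation (flushing) measured as the change in blood perfusion by laser Doppler flowmetry after i.p. dosing in 5% DMSO/40% PEG400/55% water, with plasma drug level taken post-dose. Plasma FFA reduction was measured after p.o. dosing, with compound and FFA plasma levels at 15 min. TI = minimum plasma level inducing flushing ÷ in vivo IC50 for FFA reduction.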

[8] = target: T2, Hydroxycarboxylic acid receptor 2 (Mus musculus, UniProt Q9EP66); test: Agonist activity at mouse GPR109A by [35S]GTP-gamma-S binding assay; format: functional
T2 sequence (Q9EP66 whole entry): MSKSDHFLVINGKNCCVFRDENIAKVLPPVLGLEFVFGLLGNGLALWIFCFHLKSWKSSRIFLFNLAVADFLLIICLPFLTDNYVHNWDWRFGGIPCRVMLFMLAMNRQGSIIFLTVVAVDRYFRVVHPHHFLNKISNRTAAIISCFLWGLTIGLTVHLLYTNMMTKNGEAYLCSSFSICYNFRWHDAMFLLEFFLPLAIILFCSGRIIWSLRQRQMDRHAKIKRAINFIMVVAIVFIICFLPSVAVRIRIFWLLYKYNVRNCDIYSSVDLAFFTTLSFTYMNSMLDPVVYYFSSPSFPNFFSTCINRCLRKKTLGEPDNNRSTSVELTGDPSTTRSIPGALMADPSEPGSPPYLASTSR

[9] = target: T2, Hydroxycarboxylic acid receptor 2; test: Displacement of [3H]niacin from mouse GPR109A
Mus musculus [10] = test: Vasodilation effect in mouse ear at 100 mg/kg, ip; format: functional, organism-based; set-up: dose 100 mg/kg
Procedure, shortened: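 Flushing model in mice. Compound given i.p. in 5% DMSO/40% PEG400/55% water. Vasodilation read as the change in ear blood perfusion by laser Doppler flowmetry.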

Mus musculus [11] = test: Reduction of plasma free fatty acid levels in po dosed mouse after 15 mins; format: functional, organism-based; settings: for ED50: po
Procedure, shortened: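 Mice dosed orally. Plasma free fatty acids and plasma compound level both measured at 15 min post-dosing.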

Mus musculus [12] = test: Drug level in mouse at 10 mg/kg, po; settings: read-out: Activity, in vivo
[13] = Plasma concentration in mouse at 3 mg/kg, ip after 5 mins

clearance [1] | bioavailability [2] | IC50 (Cytochrome P450 2C8) | Cmax [3] | IC50 (Cytochrome P450 2C9) | half-life [4] | Vd [5] | IC50 (Adipocyte) | concentration at […] [6] | EC50 [8] | IC50 [9] | IC50 (Mus musculus [11]) | concentration (Mus musculus [12]) | concentration at 5 min [13] | Compound | selectivity ratio [7] | Activity (Mus musculus [10]) | ED50 (Mus musculus [11])
 |  |  |  |  |  |  |  |  |  |  |  | 20000 nM | 18000 nM | O=C(O)c1cccnc1 [NIACIN] |  |  | 8 mg/kg
26 mL/min/kg | 2.5% | 19 µM | 30 nM | 15 µM | 1.1 h | 0.88 L/kg | 0.04 µM |  |  |  |  |  |  | Cc1c(CCC(=O)Nc2ccccc2C(=O)O)cnn1-c1ccc(O)cc1 |  |  | 
7.3 mL/min/kg | 37% | 1.2 µM | 2100 nM | 2.8 µM | 1.6 h | 0.37 L/kg |  |  |  |  |  |  |  | O=C(CCc1cnc(-c2ccc(O)cc2Cl)s1)Nc1ccccc1C(=O)O |  |  | 
 |  | 9.3 µM |  | 4.2 µM |  |  |  |  |  |  |  |  |  | O=C(CCc1ncc(-c2ccc(O)cn2)s1)Nc1ccccc1C(=O)O |  |  | 
8.5 mL/min/kg | 27% | 20.3 µM | 520 nM | 5.7 µM | 2.2 h | 0.62 L/kg |  |  |  |  |  |  |  | O=C(CCc1cnc(-c2ccc(O)cn2)s1)Nc1ccccc1C(=O)O |  |  | 

Further lines, the compound ahead of its results:

Compound | clearance [1] | bioavailability [2] | IC50 (Cytochrome P450 2C8) | Cmax [3] | IC50 (Cytochrome P450 2C9) | half-life [4] | Vd [5] | IC50 (Adipocyte) | concentration at […] [6] | EC50 [8] | IC50 [9] | IC50 (Mus musculus [11]) | concentration (Mus musculus [12]) | concentration at 5 min [13] | selectivity ratio [7] | Activity (Mus musculus [10]) | ED50 (Mus musculus [11])
O=C(CCc1ccc(-c2ccc(O)cn2)cc1)Nc1ccccc1C(=O)O | 0.38 mL/min/kg | 57% | 8.9 µM | 5000 nM | 1.6 µM | 5.3 h | 0.11 L/kg |  |  |  |  |  |  |  |  |  | 
O=C(CCc1nc(-c2ccc(O)cn2)no1)Nc1ccccc1C(=O)O |  |  | > 100 µM |  | > 100 µM |  |  | 0.005 µM |  |  |  |  |  |  |  |  | 
O=C(CCc1nc(-c2ccc(O)cc2)no1)Nc1ccccc1C(=O)O | 34 mL/min/kg | 6% |  | 120 nM |  | 1.3 h | 1.66 L/kg | 0.03 µM | 490000 nM | 1.6 µM | 0.46 µM | 6.9 µM |  |  | > 70 | inactive | 9 mg/kg
O=C(CCc1ccc(-c2ccc(O)cc2Cl)cc1)Nc1ccccc1C(=O)O | 18 mL/min/kg | 5% | < 0.4 µM | 960 nM | < 0.4 µM | 2 h | 0.35 L/kg |  |  |  |  |  |  |  |  |  | 
